The text below walks through data of ChEMBL document CHEMBL4014309, “Development of an Acrylate Derivative Targeting the NLRP3 Inflammasome for the Treatment of Inflammatory Bowel Disease” (J Med Chem, 2017).

What is called inhibition is the share of the control response that was lost under treatment.

Series [1] deals with Rattus norvegicus. Nature of the series: Antiinflammatory activity in DNBS-induced Sprague-Dawley rat colitis model assessed as attenuation of DNBS-induced decrease in colonic length administered ig as suspension in olive oil for 6 days simulatneously with 6 days of DNBS-challenge. It is filed as functional.
The test system of the next series is Duodenum. As to the kind of experiment: Drug metabolism in Sprague-Dawley rat duodenum assessed as 2-(2-chlorobenzyl)acrylic acid level at 12.5 mg as suspension in olive oil measured after 2 hrs by UHPLC-MS analysis. The series is classed as ADME, tissue-based. The following applies: in vivo.
For series [2], the system named is Rattus norvegicus. Nature of the series: Antiinflammatory activity in DNBS-induced Sprague-Dawley rat colitis model assessed as DNBS-induced decrease in colonic length at 12.5 mg/kg/day, ig administered as suspension in olive oil for 6 days simulatneously with 6 days of DNBS-challenge (reference value: -34.4%). The series is classed as functional. Also on record: scale not given: the % may be the effect or the level left.

The subject of the next series is HEK293. As to the kind of experiment: Cytotoxicity against HEK293 cells assessed as extracellular LDH level at 10 to 100 uM after 24 hrs. The series is classed as cell-based. The following applies: human, hek293, 24 h.
Series [3] in a line: Cysteamine reactivity in PBS assessed as free compound level at pH 7.4 measured after 30 mins by DTNB reagent based RP-UHPLC analysis. The essentials:
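The compound was reacted with excess cysteamine in pH 7.4 phosphate buffer with CH3CN cosolvent at 37 °C. Remaining compound was followed by UHPLC over 4 h, sampled at 30 min, 60 min and 4 h, and expressed as percent of starting concentration.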

Series [4] has as its target NACHT, LRR and PYD domains-containing protein 3 (Mus musculus) (UniProt Q8R4B8). As to the kind of experiment: Inhibition of NLRP3 in C57BL/6 mouse bone marrow derived macrophages assessed as reduction in LPS-induced IL-1beta gene expression at 10 to 100 uM preincubated for 30 mins followed by LPS stimulation measured after 4 hrs by qRT-PCR analysis. The procedure, abridged: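 C57BL/6 bone marrow macrophages, differentiated with 20% L-cell medium, were preincubated with compound for 30 min. They were then left untreated or given LPS (1 ng/mL, 4 h). Tnfa, Il6 and Il1b expression was measured by quantitative RT-PCR as 2^-ΔΔCt.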
On the technique in general: In qPCR the cycle at which signal appears reflects the starting amount.

For series [5] the target is unchanged. As to the kind of experiment: Inhibition of NLRP3 inflammasome in LPS-primed C57BL/6 mouse bone marrow derived macrophages assessed as reduction in ATP-induced pyroptosis at 10 to 100 uM preincubated for 1 hr followed by stimulation with ATP measured after 30 mins by LDH release assay. The essentials:
(§1)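 Bone marrow macrophages from C57BL/6 mice, differentiated with 20% L-cell medium, primed with LPS (1 µg/mL, 3 h). Test agent or vehicle was added for 1 h, then ATP (5 mM, 30 min) or nigericin (10 µM, 30 min). IL-1β in the medium was measured by ELISA. LDH in the medium was measured colorimetrically as % of total cellular LDH.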
On the technique in general: Release of lactate dehydrogenase indicates damage to the cell membrane.

Series [6] shares this target. As to the kind of experiment: Inhibition of NLRP3 inflammasome in LPS-primed C57BL/6 mouse bone marrow derived macrophages assessed as reduction in nigericin-induced caspase-1 activation at 10 to 100 uM preincubated for 1 hr followed by stimulation with nigericin measured after 30 mins by Western blot analysis. (A western blot detects proteins with antibodies after separation by electrophoresis.)

For series [7], the system named is Rattus norvegicus. As to the kind of experiment: Antiinflammatory activity in DNBS-induced Sprague-Dawley rat colitis model assessed as reduction in DNBS-induced spleen weight increase by measuring increase in spleen weight at 50 mg/kg/day, ig administered as suspension in olive oil for 6 days simulatneously with 6 days of DNBS-challenge measured daily during compound dosing (reference value: 39.3%). The series is classed as functional. Also on record: scale not given: the % may be the effect or the level left. The essentials:
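Spleen weight was used as an index of systemic inflammation. Rats had intrarectal DNBS (15 mg/0.25 mL 50% ethanol) and 6 days of intragastric dosing: 1 mg/kg/day in 1% methylcellulose, or 12.5–50 mg/kg/day in 0.2 mL olive oil. The spleen was weighed at sacrifice and expressed as percent increase versus control, n = 10.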

Series [8] deals with Rattus norvegicus. Nature of the series: Antiinflammatory activity in DNBS-induced Sprague-Dawley rat colitis model assessed as DNBS-induced macroscopic damage score at 50 mg/kg/day, ig administered as suspension in olive oil for 6 days simulatneously with 6 days of DNBS-challenge (reference value: 8.6 +/- 0.6). It is filed as functional.
Series [9] can be described thus: Cytotoxicity against human THP1 cells assessed as reduction in cell viability after 72 hrs by MTT assay. It is filed as cell-based. The following applies: THP-1 cells, read-out: TC50. The procedure, abridged: (§2)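 Human THP-1 cells were exposed to 0.1–100 µM for 72 h, and viability was read by MTT. TC50 is the concentration that cuts viability by 50%; percent viable cells at 100 µM is also reported. Mean ± SEM of ≥3 experiments.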

A short description of series [10]: Cytotoxicity against human THP1 cells assessed as cell viability at 100 uM after 72 hrs by MTT assay. It is filed as cell-based. The following applies: THP-1 cells, read-out: Activity. The procedure, abridged:
as §2

Series [11] has as its target NACHT, LRR and PYD domains-containing protein 3 (Homo sapiens) (UniProt Q96P20). Nature of the series: Inhibition of recombinant YFP-tagged NLRP3 (unknown origin) expressed in HEK293 cells co-expressing luciferase at 10 to 100 uM after 24 hrs by BRET assay. The series is classed as cell-based. The essentials: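 HEK293 cells stably expressing YFP-NLRP3-Luc were grown in DMEM with 10% FCS, plated on poly-L-lysine, and exposed to compound or vehicle (15 h per methods; 24 h per figure legend). Cells were washed, then BRET was read after adding coelenterazine-H (5 µM). Kinetics used nigericin (10 µM) in vehicle or high-K+ (140 mM) buffer. Slopes of three phases were taken; mean ± SEM, n = 5–12.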

Series [12] has the same target. Nature of the series: Inhibition of recombinant human NLRP3 ATPase assessed as hydrolysis of ATP at 50 uM preincubated for 15 mins followed by addition of ATP measured after 40 mins by ADP-Glo assay. The procedure, abridged:
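Human recombinant NLRP3 (0.105 µg) in 20 mM Tris-HCl pH 7.8, 133 mM NaCl, 20 mM MgCl2, 3 mM KCl, 0.56 mM EDTA, 0.5% DMSO. Compound (100 or 50 µM) was preincubated 15 min at 37 °C, then ATP (250 µM) was added for 40 min at 37 °C. ADP was read by ADP-Glo luminescence. Result is % inhibition vs vehicle; mean ± SEM, ≥3 experiments.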

Series [13] has as its target NACHT, LRR and PYD domains-containing protein 3 (Mus musculus) (UniProt Q8R4B8). Nature of the series: Inhibition of NLRP3 inflammasome in LPS-primed C57BL/6 mouse bone marrow derived macrophages assessed as reduction in nigericin-induced IL-1beta production at 10 uM preincubated for 1 hr followed by stimulation with nigericin measured after 30 mins by ELISA. The essentials:
as §1

Series [14] has as its target NACHT, LRR and PYD domains-containing protein 3 (Homo sapiens) (UniProt Q96P20). Nature of the series: Inhibition of NLRP3 in PMA-differentiated and LPS-primed human THP1 cells assessed as decrease in ATP-induced pyroptosis measured as LDH activity at 10 uM preincubated for 1 hr followed by ATP addition measured after 1 hr by colorimetric assay relative to control. The procedure, abridged:
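THP-1 cells were PMA-differentiated and LPS-primed, then pretreated with vehicle or compound (10 µM, 1 h). Pyroptosis was triggered with ATP (5 mM). LDH in supernatant was measured colorimetrically 1 h after ATP and expressed as percent decrease versus vehicle, mean ± SEM of ≥3 experiments.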

The source made the active and inactive calls. The calls are words filed in the database; no cut-off is given here.

NACHT, LRR and PYD domains-containing protein 3 (Homo sapiens), sequence (Q96P20 whole entry, the tested form may be a part): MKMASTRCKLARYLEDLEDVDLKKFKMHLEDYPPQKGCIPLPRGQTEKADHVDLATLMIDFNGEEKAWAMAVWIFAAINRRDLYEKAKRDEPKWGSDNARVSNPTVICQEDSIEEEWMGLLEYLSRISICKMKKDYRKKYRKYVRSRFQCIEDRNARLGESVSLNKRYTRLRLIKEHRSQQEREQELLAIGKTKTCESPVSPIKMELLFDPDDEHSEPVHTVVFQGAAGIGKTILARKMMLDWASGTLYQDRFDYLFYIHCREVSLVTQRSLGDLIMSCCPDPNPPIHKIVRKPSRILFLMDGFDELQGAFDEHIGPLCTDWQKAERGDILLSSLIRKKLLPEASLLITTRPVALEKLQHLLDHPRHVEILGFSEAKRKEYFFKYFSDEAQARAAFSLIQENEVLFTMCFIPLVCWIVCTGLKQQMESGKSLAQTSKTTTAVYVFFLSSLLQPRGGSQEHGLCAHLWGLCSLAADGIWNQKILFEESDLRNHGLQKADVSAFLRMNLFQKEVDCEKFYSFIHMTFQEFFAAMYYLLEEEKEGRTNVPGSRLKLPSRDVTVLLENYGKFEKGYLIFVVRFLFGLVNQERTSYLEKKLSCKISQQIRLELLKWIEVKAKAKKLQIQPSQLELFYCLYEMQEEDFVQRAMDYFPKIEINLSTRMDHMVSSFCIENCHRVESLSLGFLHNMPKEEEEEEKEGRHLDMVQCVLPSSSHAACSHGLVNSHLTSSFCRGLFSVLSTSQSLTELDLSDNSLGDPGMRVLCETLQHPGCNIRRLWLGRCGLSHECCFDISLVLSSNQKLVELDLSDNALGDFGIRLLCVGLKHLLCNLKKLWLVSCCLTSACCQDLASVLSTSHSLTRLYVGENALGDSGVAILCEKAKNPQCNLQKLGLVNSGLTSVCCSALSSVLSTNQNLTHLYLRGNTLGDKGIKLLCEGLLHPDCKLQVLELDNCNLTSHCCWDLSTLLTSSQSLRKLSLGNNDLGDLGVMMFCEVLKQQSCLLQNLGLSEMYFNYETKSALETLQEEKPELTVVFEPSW
NACHT, LRR and PYD domains-containing protein 3 (Mus musculus), sequence (Q8R4B8 whole entry, the tested form may be a part): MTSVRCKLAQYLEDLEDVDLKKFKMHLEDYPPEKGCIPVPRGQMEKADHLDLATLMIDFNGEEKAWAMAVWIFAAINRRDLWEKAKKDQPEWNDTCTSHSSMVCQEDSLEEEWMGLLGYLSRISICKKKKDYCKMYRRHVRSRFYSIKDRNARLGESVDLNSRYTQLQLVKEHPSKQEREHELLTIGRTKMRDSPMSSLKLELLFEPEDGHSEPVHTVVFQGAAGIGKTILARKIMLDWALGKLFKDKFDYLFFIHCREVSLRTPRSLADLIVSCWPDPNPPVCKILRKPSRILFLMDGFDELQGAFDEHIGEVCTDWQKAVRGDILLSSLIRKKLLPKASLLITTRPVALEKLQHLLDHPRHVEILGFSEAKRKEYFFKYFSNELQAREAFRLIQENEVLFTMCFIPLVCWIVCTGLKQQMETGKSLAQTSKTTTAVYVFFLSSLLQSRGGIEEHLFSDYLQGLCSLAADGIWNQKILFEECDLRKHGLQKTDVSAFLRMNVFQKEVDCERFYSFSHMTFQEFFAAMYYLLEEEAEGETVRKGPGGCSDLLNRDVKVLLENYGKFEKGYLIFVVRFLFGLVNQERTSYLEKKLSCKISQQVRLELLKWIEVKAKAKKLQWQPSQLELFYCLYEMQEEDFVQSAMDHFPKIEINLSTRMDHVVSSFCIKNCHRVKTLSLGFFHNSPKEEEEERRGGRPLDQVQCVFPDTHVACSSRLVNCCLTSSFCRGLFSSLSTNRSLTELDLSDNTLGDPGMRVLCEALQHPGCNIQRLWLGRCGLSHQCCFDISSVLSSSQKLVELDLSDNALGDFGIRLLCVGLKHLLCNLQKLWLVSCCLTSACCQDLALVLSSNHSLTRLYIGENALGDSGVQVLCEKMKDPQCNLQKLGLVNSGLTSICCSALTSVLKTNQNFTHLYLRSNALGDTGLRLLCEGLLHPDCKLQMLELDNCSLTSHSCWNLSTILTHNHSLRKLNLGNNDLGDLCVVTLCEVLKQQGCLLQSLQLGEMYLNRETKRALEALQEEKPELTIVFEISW

`C=C(Cc1ccccc1Cl)C(=O)OCC`: the Activity entry in the series on Rattus norvegicus [1] was “Dose-dependent effect”; in the series with Rattus norvegicus [2], -19%; in the series with HEK293 it was “Non-Toxic”; with Rattus norvegicus [7], 4.8%. In addition, the Drug metabolism entry in the series on Duodenum is given as “Metabolite_Detected”. Also, the Stability in [3] worked out at 89.4%. Further, the inhibition entry in series [4], in series [5], in series [6], in series [11] and in series [13] was “Active” in each case. Also, the Activity_index in the series with Rattus norvegicus [8] is listed as 2.8. For the same compound, the CC50 at 72 h in [9] is more than 100 µM. For the same compound, the viability at 72 h, 100 µM in [10] worked out at 96.6%. In addition, the inhibition in series [12] was found to be 29%; in series [14], 33.6%.
